The list is not random: actives were taken first. Their share in the collection is about 3.5%.
MrgX1 PAM = human MrgX1 positive allosteric modulation, primary screen; Q96LB2; MrgX1-HEK293, Fluo-4 calcium flux, FDSS; active compounds read high; B-score at 10 µM; actives 0.63% (n = 310,000); AID 588675;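 active means plate-corrected calcium response at least 3 library SD above typical, normal starting fluorescence, not activating the receptor alone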;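 further: compound read alongside a low EC10 to EC30 dose of BAM8-22 agonist; peak minus trough fluorescence over baseline measured at the second addition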
Target sequence (Q96LB2 whole entry, looked up): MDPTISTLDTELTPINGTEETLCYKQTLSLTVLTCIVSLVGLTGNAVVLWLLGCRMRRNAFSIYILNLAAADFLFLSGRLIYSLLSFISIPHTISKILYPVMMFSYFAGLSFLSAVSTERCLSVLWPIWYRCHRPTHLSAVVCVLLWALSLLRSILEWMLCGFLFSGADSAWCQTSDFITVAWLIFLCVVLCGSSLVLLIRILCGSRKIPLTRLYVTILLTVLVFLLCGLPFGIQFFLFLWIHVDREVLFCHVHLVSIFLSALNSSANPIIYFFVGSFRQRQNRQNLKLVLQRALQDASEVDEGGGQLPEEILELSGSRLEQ
RGS4 inh = human RGS4 inhibition | B-score at 10 µM | AID 463165 | HEK293 M3R/RGS4 inducible, Fluo-4 calcium flux; active compounds read high; triggered by carbachol at its EC20 | actives 0.45% (n = 310,000);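 active means B-score, a plate-corrected calcium signal, over three deviations above library mean, with baseline fluorescence within five deviations of library mean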;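 further: RGS4 expression induced by doxycycline in cells with stable M3 receptor; B-score is computed from the integrated fluorescence ratio over baseline after carbachol; higher B-score means a larger calcium signal and so more RGS4 inhibition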
Target sequence (P49798 whole entry, looked up): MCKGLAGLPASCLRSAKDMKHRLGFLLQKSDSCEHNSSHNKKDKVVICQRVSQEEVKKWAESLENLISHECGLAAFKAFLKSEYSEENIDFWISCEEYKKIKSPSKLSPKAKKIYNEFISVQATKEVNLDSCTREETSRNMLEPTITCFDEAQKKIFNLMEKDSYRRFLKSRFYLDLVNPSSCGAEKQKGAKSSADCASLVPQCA
RGS4 act = potentiators or activators of RGS4. HEK293 M3R/inducible RGS4, carbachol calcium flux Fluo4; active compounds read low. B-score at 10 µM. actives 0.92% (n = 310,000). AID 463111;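 active means B-score of the integrated calcium signal more than 4 SD below the library mean, with starting fluorescence not abnormally high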;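 further: negative B-score means reduced calcium response which marks RGS4 activation or potentiation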
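Reagent: ECmax carbachol challenge; Test system: M3R-expressing HEK293 line, RGS4 induced by doxycycline; Schedule: overnight RGS4 induction, 30 min dye load 37 °C, 20 min compound RT; Detection: calcium dye Fluo4 fluorescence; Read-out: Agonist-evoked peak-minus-minimum fluorescence over baseline, integrated ratio, B score.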
MrgX1 agonist = activates human MrgX1 receptor signaling; MrgX1-HEK293 cells, Fluo-4 calcium fluorescence, agonist mode; active compounds read high; actives 0.44% (n = 310,000); B-score at 10 µM; Q96LB2;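 active means calcium response B-score plate-corrected fluorescence ratio at least 3 library SD, with starting fluorescence B-score inside 5 SD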
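System – MrgX1-expressing HEK293 cells · Incubation – cells plated overnight, dye loaded 0.5 h 37 °C, 0.5 h room temperature · Technique – kinetic Fluo-4 NW fluorescence of intracellular calcium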
MrgX1 antag = blocks BAM8-22 activation of human MrgX1 receptor | Q96LB2 | MRGX1-HEK293 calcium flux, Fluo-4, BAM8-22 antagonism; active compounds read low | B-score at 10 µM | actives 1.3% (n = 310,000);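 active means calcium-response B-score plate-corrected more than 3 library SD below zero, starting fluorescence within 5 deviations, no agonist response on first addition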;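 further: peak minus trough fluorescence over baseline after final BAM8-22 challenge near maximal dose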
An asterisk follows results filed as active; i = inactive; x = not tested or not shown; ! = not active in a repeat.

SMILES	MrgX1 PAM	RGS4 inh	RGS4 act	MrgX1 agonist	MrgX1 antag
COc1ccc(C(CNC(=O)c2ccc(-c3ccccc3Cl)o2)N2CCOCC2)cc1 (configuration not stated)	i	i	i	i	i
CCC(=O)N1c2ccc(S(=O)(=O)N3CCN(C)CC3)cc2CC1C (configuration not stated)	i	i	i	i	i
O=C1NN(c2ccc(F)cc2)C(=O)/C1=C/c1cccs1	i	i	i	30*	i
COc1ccc(-c2csc(NC(=O)CN3C(=O)C4CC=CCC4C3=O)n2)cc1OC (configuration not stated)	i	i	i	48*	i
Cc1nn(C)c(C)c1NC(=O)CSc1nc(C2CC2)nc2c1cnn2-c1ccccc1	i	i	i	i	i
CCOC(=O)CCSc1nc(C(C)(C)C)cc(C(F)(F)F)c1C#N	i	i	-7.2*	i	i
CCOC(=O)C1C(=O)C=C(c2cccc(NS(C)(=O)=O)c2)CC1c1ccco1 (configuration not stated)	i	i	i	i	i
COC(CNC(=O)[C@H](CSCc1ccccc1)N1Cc2ccccc2C1=O)OC	8.2*	i	i	i	i
Cc1nn(-c2ccccc2)c(Cl)c1CN(C(=O)CCl)c1cccc2ccccc12	11*	i	i	i	i
COC(=O)c1cc(NS(=O)(=O)c2ccc(Cl)c(N3C(=O)c4ccc(C(=O)O)cc4C3=O)c2)cc(C(=O)OC)c1	9.9*	i	i	i	i
CCN(CC)CCOC(=O)c1ccc(NC(=O)C2(c3ccccc3)CCCC2)cc1	i	i	-7.4*	i	i
CN1/C(=C\C=C(/C#N)C(=O)Nc2ccc(Cl)cc2)C(C)(C)c2ccccc21	i	i	i	i	i
Cc1ccc2nc(N(CCCN(C)C)C(=O)c3ccc(S(=O)(=O)N4CCCCCC4)cc3)sc2c1	i	i	i	i	i
Cc1nc(N/N=C/c2ccc(O)cc2O)cc(N2CCOCC2)n1	i	i	-7.6*	i	i
CCN(CC)CCN1c2ccccc2Sc2ccc3ccccc3c21	i	i	-7.5*	i	i
C[C@H]1O[C@H](O[C@H]2[C@H](O[C@@H]3CC[C@@]4(C)C(CC[C@]5(C)C4CC=C4[C@@H]6CC(C)(C)CC[C@]6(C(=O)O[C@@H]6O[C@H](CO)[C@@H](O)[C@H](O)[C@H]6O)CC[C@]45C)C3(C)C)O[C@H](C(=O)O)[C@@H](O)[C@@H]2O)[C@@H](O)[C@@H](O)[C@@H]1O (some centres not stated)	i	x	x	i	i
Cc1ccc(/C=N/NC(=O)c2nc3nc(C)cc(C)n3n2)cc1	i	i	i	i	-4.7*
O=C(N/C(=C\c1ccc(Br)cc1)C(=O)N1CCOCC1)c1ccc(Br)o1	i	i	i	i	i
COc1ccc(S(=O)(=O)N(CCC(=O)O)Cc2ccccc2)cc1	i	i	i	i	i
O=C(C[n+]1cc(-c2ccc(Cl)cc2)n2c1CCC2)N1c2ccccc2Sc2ccccc21	i	i	-7.6*	i	i
O=C1CSC(c2ccccc2)N1c1ccccc1F (configuration not stated)	i	i	i	i	i
Cc1cc(C)nc(N2CCC(C(=O)NCCc3ccc(Cl)cc3)CC2)n1	i	i	i	i	i
COC(=O)CS(=O)(=O)c1nnc([C@H](Cc2ccccc2)NC(=O)OC(C)(C)C)o1	i	i	i	30*	i
COc1ccc(S(=O)(=O)N(CC(=O)N/N=C/c2cccs2)c2cc(C)cc(C)c2)cc1OC	i	i	i	i	i
CC(C)Oc1ccc(Cn2c(-c3ccco3)n[nH]c2=S)cc1	i	i	-7.3*	i	i
SMILES	MrgX1 PAM	RGS4 inh	RGS4 act	MrgX1 agonist	MrgX1 antag
CCn1cc(C(=O)N[C@@H](C)C(=O)NCCCO)c(=O)c2cc3c(cc21)OCO3	i	i	i	i	i
Cc1cc(C)c2nc(N3CCCC(C(=O)NCCCN4CCOCC4)C3)sc2c1 (configuration not stated)	i	i	i	i	i
COc1cc(SC)ccc1C(=O)NNC(=O)c1cc(C)oc1C	i	i	i	i	-4.8*
Cc1cccc2cc(CN(Cc3ccccc3)C(=S)NCCCN(C)C)c(=O)[nH]c12	i	i	i	i	i
CCCCOc1nc(N2CCOCC2)nc(C)c1[N+](=O)[O-]	i	i	i	i	i
CS(=O)(=O)NNC(=O)Cn1nnc(-c2ccc(OCc3ccccc3Cl)cc2)n1	9.6*	i	i	i	i
CC(C)(C)c1cc(/C=N/NC(=O)C[n+]2ccccc2)cc(C(C)(C)C)c1O	i	i	-7*	i	i
Cc1ccc(CSC2=NCCN2C(=O)c2ccc([N+](=O)[O-])cc2)cc1	i	i	i	i	i
Cc1cccc(CSC(=N)N)c1	i	i	i	i	i
COc1ccc(C(=O)NC2CC2)cc1OC1CCN(Cc2ccccc2F)CC1	i	i	i	i	i
O=C(C1CCN(c2nnc(-n3cccc3)s2)CC1)N1CCN(Cc2ccc3c(c2)OCO3)CC1	i	i	i	i	i
CC(C)(C)n1nnnc1C(c1cccnc1)N1CCN(c2cccc(C(F)(F)F)c2)CC1 (configuration not stated)	i	i	i	i	i
COc1ccc(S(=O)(=O)/N=C2/NC(=O)/C(=C\c3ccco3)S2)cc1	i	i	i	i	i
NCC/C=C1/c2ccccc2CSc2ccccc21	i	i	-7*	i	i
CCN1CCN(c2ncc(C(=O)Nc3cc(Cl)c(OC)cc3OC)c3ccccc23)CC1	x	i	-7.3*	x	x
COC(=O)CCCC1=CC2=C(c3ccccc3)C(=O)C(C)(OC(=O)C3CCCC3)C(=O)C2=CN1C1CC1 (configuration not stated)	i	i	i	i	i
Cc1ccc(C(=O)OCCc2sc[n+](Cc3ccccc3)c2C)cc1	i	i	-9.1*	i	i
O=[N+]([O-])c1ccc(NC(=S)NCCc2ccccc2)cc1	i	i	i	i	-4.9*
CCCOC(=O)c1ccc(NC(=O)C2C3C=CC(O3)C2C(=O)O)cc1 (configuration not stated)	7.9*	i	i	i	i
Cc1ccc(C(=O)NNC(=O)C2CCN(S(=O)(=O)c3ccc(C)cc3)CC2)cc1	i	i	i	i	i
CCC(=O)c1ccccc1OCCCN1CCC(Cc2ccccc2)CC1	i	i	i	i	-5.6*
COc1ccc(NC(=O)COC(=O)c2ccc(O)cc2)c([N+](=O)[O-])c1	i	i	i	i	-5.5*
O=C(O)/C=C/c1ccc(OCc2cccc(F)c2)cc1	i	i	i	i	-5.4*

Screens deposited in PubChem by Johns Hopkins Ion Channel Center.
